XBP1 UPR activ = activators of adaptive arm of unfolded protein response (XBP1); hit rate 0.33% among 330,000; CHO-XBP1 luciferase reporter, IRE1-XBP1 UPR activation, luminescence; percent of tunicamycin response, DMSO as zero; activation, % at 20 µM; AID 463104;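 active = versus positive control, 20 µM dose yields 30% or more activation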;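 also: 100% = tunicamycin at 10 µg/mL and 0% = DMSO only wells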
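Signal: luciferase luminescence; Assay system: CHO-XBP1 luciferase reporter cells; Amount: one thousand reporter cells per well; Dosing: 20 µM single concentration, DMSO 1%; Benchmarks: high control tunicamycin 10 µg/mL final, low control DMSO vehicle only; Schedule: 6 h compound exposure at 37 °C, 5% CO2; Evaluation: percent activation relative to tunicamycin reference.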
Beta cell apopt = blocks beta cell apoptosis; AID 435005; INS-1E cytokine-induced death, ATP luminescence, 48 h; percent of positive-control rescue, neutral wells zero; protection from apoptosis, % (test concentration not listed); hit rate 0.8% among 300,000;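 active = Every replicate reaches about 75%, or at least half do and their mean reaches it too, limit read from the data; inconclusive = At least half of replicates reach the limit but their mean does not; inactive = Under half of replicates reach the limit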;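 also: 0% = cytokine-treated negative control wells and 100% = positive control rescue; higher means more ATP so stronger rescue from cytokine killing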
Mdm2 MdmX PPI = inhibitors of human Mdm2/MdmX interaction. hit rate 3% among 330,000. O15151+Q00987. AID 485346. inhibition, % at 8 µM. SaOS-2 split-luciferase Mdm2/MdmX complementation, luminescence;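 active = inhibition of at least 50% at 8 µM in the primary screen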
Target sequence (O15151 whole entry, looked up): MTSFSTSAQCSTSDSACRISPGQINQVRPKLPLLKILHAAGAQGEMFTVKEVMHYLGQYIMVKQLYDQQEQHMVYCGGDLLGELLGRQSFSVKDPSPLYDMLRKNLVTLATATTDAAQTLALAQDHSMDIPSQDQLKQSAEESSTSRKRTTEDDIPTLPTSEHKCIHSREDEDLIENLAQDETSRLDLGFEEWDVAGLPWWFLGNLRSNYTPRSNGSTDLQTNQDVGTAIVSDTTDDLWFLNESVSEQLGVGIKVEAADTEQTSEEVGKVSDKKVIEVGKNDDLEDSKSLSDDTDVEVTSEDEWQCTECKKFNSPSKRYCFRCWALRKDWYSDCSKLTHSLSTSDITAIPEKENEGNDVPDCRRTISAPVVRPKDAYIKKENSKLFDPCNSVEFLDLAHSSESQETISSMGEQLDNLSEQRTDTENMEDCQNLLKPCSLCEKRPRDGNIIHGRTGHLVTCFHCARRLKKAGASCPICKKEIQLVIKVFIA
Target sequence (Q00987 whole entry, looked up): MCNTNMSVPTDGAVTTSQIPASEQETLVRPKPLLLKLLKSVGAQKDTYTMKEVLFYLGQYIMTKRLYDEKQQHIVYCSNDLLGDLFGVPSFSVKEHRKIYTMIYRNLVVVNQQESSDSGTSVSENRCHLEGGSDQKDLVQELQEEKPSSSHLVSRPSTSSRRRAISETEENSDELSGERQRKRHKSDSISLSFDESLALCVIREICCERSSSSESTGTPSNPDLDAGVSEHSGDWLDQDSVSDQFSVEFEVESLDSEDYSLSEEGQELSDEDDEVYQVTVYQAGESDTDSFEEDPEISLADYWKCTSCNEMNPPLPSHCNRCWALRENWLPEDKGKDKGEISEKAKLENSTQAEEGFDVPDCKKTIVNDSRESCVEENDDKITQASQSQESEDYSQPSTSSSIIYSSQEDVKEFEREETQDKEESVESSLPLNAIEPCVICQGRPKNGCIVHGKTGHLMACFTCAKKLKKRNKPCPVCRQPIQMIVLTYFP
CSC inhib = cancer stem cell inhibition; cancer stem cell-like cells viability, luminescence; AID 2717; inhibition, % at 7.5 µM; hit rate 1.1% among 300,000; in the data active = inhibition above about 75%; inconclusive = no clear call, values can overlap the other calls; tested in HMLE shEcad cells
UPR CHOP act = apoptotic UPR (CHOP) activation | CHO-CHOP luciferase reporter, luminescence; percent of tunicamycin response over DMSO baseline | activation, % at 10 µM | hit rate 0.34% among 330,000 | AID 449763;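 active = at 10 µM dose, activation of 40% or more, normalized to positive control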;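 also: 100% = tunicamycin at 10 µg/mL and 0% = DMSO alone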
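Dosing – one dose, 10 µM in 0.5% DMSO · System – CHO-CHOP cells, stable luciferase reporter of PERK-eIF2a-CHOP signalling · Input – 500 cells/well · Control set – tunicamycin 10 µg/mL final as positive, DMSO-only wells as negative · Timing – 6 h compound treatment, 37 °C · Measure – % activation vs tunicamycin · Technique – luminescence read with Steady-Glo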
SKKanGAS inh = inhibitors of SKKanGAS S. pyogenes growth in kanamycin (SK-promoter or general growth effect) | BacTiter-Glo, 6 h | inhibition, % at 7.5 µM | hit rate 1.3% among 300,000 | AID 1662;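 active = mean replicate score, as percent of positive control median, at least 50; inconclusive = mean below 50 but one replicate at or above 50; inactive = mean and every replicate below 50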;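 also: strain carries kanamycin resistance gene driven by streptokinase promoter and grows in 40 µg/ml kanamycin; loss of luminescence reflects streptokinase promoter inhibition or plain growth inhibition; 0% = median of DMSO wells and 100% = positive control at its reference dose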
UPR CHOP confirm = confirmation of apoptotic unfolded protein response (CHOP) activators; hit rate 64% among 1,000; shares compounds with UPR CHOP act; activation, % at 10 µM; CHO-CHOP cells, CHOP-luciferase reporter luminescence; percent of tunicamycin response, DMSO as zero; AID 463112; in the data active = activation above about 33%;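 also: 0% = DMSO wells and 100% = tunicamycin 10 µg/mL wells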
XBP1 UPR conf = confirmation of adaptive unfolded protein response (XBP1) activators; CHO-XBP1 IRE1-XBP1 luciferase reporter, luminescence; hit rate 63% among 1,000; shares compounds with XBP1 UPR activ; activation, % at 20 µM; AID 485299;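 active = reporter signal at least 30% of the positive control's activation in two or more of four replicate wells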;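 also: plate controls were DMSO negative control for no effect and tunicamycin 10 µg/mL positive control for full effect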
Mdm2 MdmX conf = human Mdm2/MdmX binding inhibition, confirmed; AID 489028; hit rate 55% among 10,000; shares compounds with Mdm2 MdmX PPI; luminescent assay; inhibition, % at 8 µM; in the data active = inhibition above about 40%
FLuc counter = full-length luciferase inhibition in Mdm2/MdmX counter-screen. SaOS-2 full-length luciferase counterscreen, luminescence. hit rate 77% among 6,200. shares compounds with Mdm2 MdmX PPI. inhibition, % at 8 µM;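 active = mean inhibition at 8 µM reaching about 37%, which flags the compound as non-specific, limit read from the data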;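 also: p53-null SaOS-2 cells with luciferase driven by a doxycycline-inducible promoter; compound on cells about two nights before reading with doxycycline added after day one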
* hit, by the source's call; ? = inconclusive; . = no result shown. Rows were chosen to be rich in hits. Some 4.8% of all compounds tested hit in one or more screens of this group.

SMILES	XBP1 UPR activ	Beta cell apopt	Mdm2 MdmX PPI	CSC inhib	UPR CHOP act	SKKanGAS inh	UPR CHOP confirm	Mdm2 MdmX conf	FLuc counter	others
CCN(C(=O)COC(=O)c1oc2ccc(OC)cc2c1C)C1CCCCC1	-0.8	-4.3	8.7	3.0	0.1	-1.9	.	.	.
Cc1ccc(CN2CCNC(=O)C2CC(=O)N(C)C2CCOCC2)cc1 (stereo not drawn)	-7.2	-6.3	1.8	0.2	1.3	-0.9	.	.	.
O=C(CCNC(=O)c1ccccc1Cl)NCC(c1ccc(F)cc1)N1CCOCC1 (stereo not drawn)	1.1	0.7	-2.1	-14.5	0.7	-7.6	.	.	.
COc1ccc(-c2cc3ccccc3oc2=O)cc1NC(=S)NC(=O)c1ccc2c(c1)OCCO2	198.5*	46.9	87.5*	.	86.5*	7.0	55.0*	-35.1	.
CCCCC1C(=O)N(c2ccccc2)N(c2ccccc2)C1=O	-6.5	-6.5	14.8	-0.8	-2.2	10.9	.	.	.
C/C(CC1CC2=C(CC1(C)C)C(C)(C)CCC2)=N\NC(N)=S (stereo not drawn)	24.7	.	51.1*	.	57.0*	-11.0	26.6	-14.2	.
O=C(CCN1C(=O)/C(=C/c2cccs2)SC1=S)N1CCCCC1	-2.9	-7.7	68.1*	42.8	40.2*	0.3	23.2	52.0*	45.0*
COc1ccc(-c2csc3nc(-c4ccc(C)cc4)oc(=O)c23)cc1OC	59.4*	17.4	92.3*	23.3	57.2*	3.8	31.9	21.3	.	XBP1 UPR conf=41.7*
COCCn1c(C)c(C)c(S(=O)(=O)c2ccccc2)c1N	-2.5	-7.1	8.9	-6.0	-0.5	2.1	.	.	.
CC(C)c1nnc(NC(=O)c2nc(S(=O)(=O)Cc3ccccc3F)ncc2Cl)s1	-8.5	-27.1	96.8*	102.4*	55.8*	4.8	17.6	45.9*	5.2
O=C(N/N=C/c1ccc(OC(=O)c2ccco2)cc1)c1ccc[n+]([O-])c1	1.9	0.5	-18.8	-7.9	-1.6	-12.4	.	.	.
CSc1nc(=S)c2[nH]c(=S)[nH]c2[nH]1	.	-2.7	.	-2.4	.	5.3	.	.	.
CCc1cc(C(=O)N(CC)CC(=O)Nc2ccc(OC)cc2)sc1C	-1.8	-1.9	-35.4	.	-1.1	.	.	.	.
C/C(=N\Nc1ncnc2sc(C)c(C)c12)c1ccccn1	96.9*	98.3*	98.7*	.	97.1*	-8.0	88.1*	61.0*	76.6*	XBP1 UPR conf=122.4*
Cc1ccc(S(=O)(=O)CC(CN2CCOCC2)N2CCOCC2)cc1 (stereo not drawn)	4.1	-2.5	-29.5	-7.3	-0.2	-4.4	.	.	.
CCOC(=O)c1sc(Nc2nc3c(OC)cccc3s2)nc1C	4.2	21.0	2.6	32.4	4.1	11.0	.	.	.
Cc1cc(N2CCN(c3ccc([N+](=O)[O-])c4cccnc34)CC2)c2ccccc2n1	104.1*	8.7	94.5*	2.3	42.1*	1.4	52.5*	80.4*	55.5*	XBP1 UPR conf=62.4*
COC(=O)c1cc(=O)n(CCc2ccc(OC)c(OC)c2)c(=Nc2ccc(F)c(Cl)c2)s1	12.8	11.1	83.5*	109.5*	40.9*	-1.2	63.0*	10.6	.
CN1C(=O)c2cccc3c(S(N)(=O)=O)ccc1c23	-3.1	.	24.1	-1.8	0.9	-2.6	.	.	.
O=C1C(Cl)=C(NC(=O)c2ccccc2)C(=O)C(Cl)=C1NC(=O)c1ccccc1	-10.6	.	87.1*	.	86.0*	11.2	50.4*	41.5*	14.1
O=C(NCc1ccc2c(c1)OCO2)c1nc(S(=O)(=O)Cc2ccccc2F)ncc1Cl	-9.0	7.1	77.6*	?	43.1*	-17.6	18.4	52.2*	51.2*
CC(=O)Nc1ccc(N=Cc2c(O)c(C(=O)Nc3ccccc3)cc3ccccc23)cc1	89.9*	12.3	77.9*	97.7*	45.0*	60.7*	42.8*	36.8	103.5*	XBP1 UPR conf=12.6
CCN(CC)S(=O)(=O)c1cccc(C(=O)NNC(=O)c2ccc3[nH]c(=O)c(=O)[nH]c3c2)c1	-7.3	2.1	12.0	-2.6	0.9	-9.9	.	.	.
CC(C)(CNC(=O)CO/N=C1/C=C2CCC3C(C(O)C[C@@]4(C)C3CC[C@]4(O)C(=O)CO)[C@@]2(C)CC1)C(O)C(=O)O (stereo partly drawn)	3.0	-5.3	-36.4	-2.7	-0.3	20.4	.	.	.
COc1ccccc1CCNCc1ccc(OC)c(OCc2ccccc2)c1	-0.2	44.8	39.2	-2.9	1.9	-2.4	.	.	.
SMILES	XBP1 UPR activ	Beta cell apopt	Mdm2 MdmX PPI	CSC inhib	UPR CHOP act	SKKanGAS inh	UPR CHOP confirm	Mdm2 MdmX conf	FLuc counter	others
CSc1nnc(NC(=O)c2nc(S(=O)(=O)Cc3ccccc3F)ncc2Cl)s1	-8.7	-42.8	100.3*	?	43.8*	6.9	77.2*	57.1*	52.1*
COc1ccc(/C=C/C(=O)c2ccc(C(=O)/C=C/c3ccc(OC)c(OC)c3)cc2)cc1OC	5.0	.	53.9*	.	83.9*	24.9	138.2*	3.0	.
CCCNC(=O)C(Cc1ccc(Br)cc1)NC(=O)c1ccc(C#N)cc1 (stereo not drawn)	-2.6	-2.2	3.0	3.3	-2.1	.	.	.	.
O=Cc1ccc(O)c2ncccc12	23.9	.	56.0*	.	86.3*	32.5	88.6*	34.0	.
Clc1ccc(/C=N/N2CCCCC2)cc1	4.4	-2.3	-0.7	23.0	3.1	18.1	.	.	.
CC1COc2ccccc2N1C(=O)c1ccc(Cl)cc1 (stereo not drawn)	-5.6	-9.0	10.8	-9.7	0.0	2.9	.	.	.
CC1(C)C=Cc2c(c3c(c4c(=O)c(-c5ccc(O)cc5)coc24)OC(C)(C)CC3)O1	53.9*	4.6	75.5*	100.2*	87.1*	42.9	43.6*	30.9	.	XBP1 UPR conf=64.3*
CCN1CCN(Cc2ccc(NC(=O)c3ccc(C)c(NC(=O)c4c[nH]c5cc(C(F)(F)F)ccc5c4=O)c3)cc2C(F)(F)F)CC1	-2.0	99.2*	100.3*	105.2*	68.4*	92.2*	-4.5	99.8*	52.2*
O=C(COc1ccc(/C=N/NC(=O)c2cc3ccccc3o2)cc1Br)Nc1ccccc1	107.4*	-4.0	94.8*	99.2*	274.5*	9.4	57.5*	-83.1	.	XBP1 UPR conf=45.2*
COc1ccc(/C=N/NC(=O)c2ccc(Br)cc2)cc1Cn1cc(Cl)cn1	-2.3	12.1	44.3	-7.4	-2.1	6.1	.	.	.
CC(=O)Nc1ccc(NC2=C(Cl)C(=O)c3ccccc3C2=O)cc1	-0.8	.	100.3*	.	45.3*	28.1	19.5	100.2*	51.9*
